The source of these data is ChEMBL document CHEMBL4665651, “Design, synthesis, and biological evaluation of some novel 4-aminoquinazolines as Pan-PI3K inhibitors” (Bioorg Med Chem, 2019).

Activity calls are given as the source filed them. The rule behind the calls is not given here.

Assay [1] concerns MCF7. Description: Inhibition of PI3K in human MCF7 cells assessed as decrease in p-Akt/Akt ratio at 0.1 to 10 uM by Western blot analysis. To be noted: dose microM 0.1-10. On the technique in general: Immunoblotting shows a protein as a band on a membrane.
For assay [2], the target named is Phosphatidylinositol 4,5-bisphosphate 3-kinase catalytic subunit alpha isoform (Homo sapiens, UniProt P42336). Description: Inhibition of PI3Kalpha (unknown origin) using lipid as substrate incubated for 15 mins followed by substrate addition and measured after 60 mins ADPGloTM reagent based assay. An outline of the steps: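 ADP-Glo luminescent readout of ADP formed. Isoforms tested: p110α/p85α, p110β/p85α, p120γ and p110δ/p85α, each in PI3K reaction buffer with lipid substrate. Enzyme preincubated with compound for 15 min at room temperature. ADP-Glo reagent added for 40 min, then detection reagent for 40 min. IC50 from normalized nonlinear dose–response fit.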
Phosphatidylinositol 4,5-bisphosphate 3-kinase catalytic subunit alpha isoform, sequence (P42336 whole entry, canonical isoform): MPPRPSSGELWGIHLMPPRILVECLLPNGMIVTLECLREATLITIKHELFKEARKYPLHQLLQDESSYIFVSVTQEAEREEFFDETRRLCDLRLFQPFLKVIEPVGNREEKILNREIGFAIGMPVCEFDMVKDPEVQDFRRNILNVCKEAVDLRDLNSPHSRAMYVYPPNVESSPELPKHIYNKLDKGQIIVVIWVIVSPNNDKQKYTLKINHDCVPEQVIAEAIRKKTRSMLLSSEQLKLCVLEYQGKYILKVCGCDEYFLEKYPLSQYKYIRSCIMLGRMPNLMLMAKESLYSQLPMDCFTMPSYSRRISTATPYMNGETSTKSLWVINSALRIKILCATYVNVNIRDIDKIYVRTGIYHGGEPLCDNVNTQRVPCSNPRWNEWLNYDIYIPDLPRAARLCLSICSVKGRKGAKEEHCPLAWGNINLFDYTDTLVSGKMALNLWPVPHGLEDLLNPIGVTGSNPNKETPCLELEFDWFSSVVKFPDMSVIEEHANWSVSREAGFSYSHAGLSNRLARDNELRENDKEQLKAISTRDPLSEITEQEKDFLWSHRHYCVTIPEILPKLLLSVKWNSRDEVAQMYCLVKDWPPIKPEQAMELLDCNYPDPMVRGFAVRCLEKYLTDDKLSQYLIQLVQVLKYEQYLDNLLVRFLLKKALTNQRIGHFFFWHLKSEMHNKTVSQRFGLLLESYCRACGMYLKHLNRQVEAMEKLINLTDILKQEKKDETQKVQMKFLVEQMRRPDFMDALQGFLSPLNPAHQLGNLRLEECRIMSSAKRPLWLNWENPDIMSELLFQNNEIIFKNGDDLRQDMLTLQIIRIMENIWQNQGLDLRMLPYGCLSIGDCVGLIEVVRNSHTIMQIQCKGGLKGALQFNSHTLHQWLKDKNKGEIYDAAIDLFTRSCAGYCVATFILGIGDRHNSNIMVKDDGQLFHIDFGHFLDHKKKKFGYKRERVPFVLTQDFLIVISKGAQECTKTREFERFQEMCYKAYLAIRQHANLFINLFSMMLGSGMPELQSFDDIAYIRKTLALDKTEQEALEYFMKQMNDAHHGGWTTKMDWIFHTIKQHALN

Assay [3] deals with MCF7. The experiment in a line: Induction of apoptosis in human MCF7 cells assessed as early apoptotic cells at 0.4 uM incubated for 48 hrs by annexin V-FITC and propidium iodide staining based flow cytometry analysis (reference value: 2.7 %). The assay is classed as functional. In general terms: A flow cytometer gives signals particle by particle.
Assay [4] has as its system MCF7. Description: Inhibition of colony formation in human MCF7 cells at 0.2 to 0.8 uM incubated for 72 hrs by crystal violet staining based assay. It is filed as functional, cell-based. To be noted: dose microM 0.2-0.8, time 72.0 hrs. The gist of the method:
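MCF-7 cells seeded at 3×10³ cells per well in 6-well plates. Exposed to 0, 0.2, 0.4 or 0.8 μM for 72 h, then grown one week in drug-free medium. Colonies stained with crystal violet and photographed.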

Assay [5] has as its system MCF7. Description: Induction of apoptosis in human MCF7 cells assessed as viable cells at 0.8 uM incubated for 48 hrs by annexin V-FITC and propidium iodide staining based flow cytometry analysis (reference value: 87.7 %). It is filed as functional. To be noted: read-out: Activity.
In assay [6] the test system is MCF7. The experiment in a line: Induction of apoptosis in human MCF7 cells assessed as late apoptotic cells at 0.2 uM incubated for 48 hrs by annexin V-FITC and propidium iodide staining based flow cytometry analysis (reference value: 9.2 %). The assay is classed as functional.
For assay [7], the target named is Phosphatidylinositol 4,5-bisphosphate 3-kinase catalytic subunit gamma isoform (Homo sapiens, UniProt P48736). Description: Inhibition of PI3Kgamma (unknown origin) using lipid as substrate incubated for 15 mins followed by substrate addition and measured after 60 mins ADPGloTM reagent based assay. The gist of the method: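 ADP-Glo luminescent readout of ADP formed. Isoforms tested: p110α/p85α, p110β/p85α, p120γ and p110δ/p85α, each in PI3K reaction buffer with lipid substrate. Enzyme preincubated with compound for 15 min at room temperature. Reaction started with 250 μM ATP stock and run 60 min at room temperature. ADP-Glo reagent added for 40 min, then detection reagent for 40 min. IC50 from normalized nonlinear dose–response fit.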
Phosphatidylinositol 4,5-bisphosphate 3-kinase catalytic subunit gamma isoform, sequence (P48736 whole entry, canonical isoform): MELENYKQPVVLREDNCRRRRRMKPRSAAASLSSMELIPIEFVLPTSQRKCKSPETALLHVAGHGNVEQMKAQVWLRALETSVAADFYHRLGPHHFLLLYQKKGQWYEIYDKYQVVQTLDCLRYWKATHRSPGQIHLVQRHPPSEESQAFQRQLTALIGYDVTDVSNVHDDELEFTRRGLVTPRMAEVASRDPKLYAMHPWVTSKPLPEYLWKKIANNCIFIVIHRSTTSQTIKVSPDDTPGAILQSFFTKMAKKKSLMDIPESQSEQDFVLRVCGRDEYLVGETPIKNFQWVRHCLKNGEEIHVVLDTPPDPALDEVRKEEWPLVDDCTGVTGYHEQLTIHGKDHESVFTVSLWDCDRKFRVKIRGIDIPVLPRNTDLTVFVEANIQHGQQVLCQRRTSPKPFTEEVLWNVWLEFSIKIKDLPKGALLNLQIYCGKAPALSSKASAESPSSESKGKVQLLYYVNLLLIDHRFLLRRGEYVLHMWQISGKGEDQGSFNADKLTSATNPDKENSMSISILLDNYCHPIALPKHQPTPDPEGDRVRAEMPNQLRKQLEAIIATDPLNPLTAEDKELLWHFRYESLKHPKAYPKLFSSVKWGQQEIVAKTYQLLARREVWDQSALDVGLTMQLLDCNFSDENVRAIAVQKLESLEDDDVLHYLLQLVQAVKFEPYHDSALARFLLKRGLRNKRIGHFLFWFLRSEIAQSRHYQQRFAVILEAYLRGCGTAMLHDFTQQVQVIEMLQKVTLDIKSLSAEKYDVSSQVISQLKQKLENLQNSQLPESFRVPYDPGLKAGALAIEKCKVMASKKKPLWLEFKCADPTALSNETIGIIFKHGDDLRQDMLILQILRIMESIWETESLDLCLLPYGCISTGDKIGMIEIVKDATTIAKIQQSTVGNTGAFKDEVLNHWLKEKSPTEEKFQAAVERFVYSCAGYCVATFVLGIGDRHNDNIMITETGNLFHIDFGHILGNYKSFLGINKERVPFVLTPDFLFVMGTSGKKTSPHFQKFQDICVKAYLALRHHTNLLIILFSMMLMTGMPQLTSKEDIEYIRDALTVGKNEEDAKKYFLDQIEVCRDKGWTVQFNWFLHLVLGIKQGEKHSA
On the technique in general: In ADP-Glo the light output rises with the ADP produced.

Assay [8] relates to MCF7. The experiment in a line: Induction of apoptosis in human MCF7 cells assessed as chromatin condensation at 0.2 to 0.8 uM incubated for 48 hrs by Hoechst 33342 staining based fluorescence microscopic analysis. To be noted: dose microM 0.2-0.8, time 48.0 hrs. It is filed as functional, cell-based. An outline of the steps: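 MCF-7 cells seeded at 2×10⁵ per well in 6-well plates and allowed to settle 12 h. Treated 48 h, with medium-only controls. Stained with Hoechst 33342 for 30 min, washed, and nuclear morphology imaged by fluorescence microscopy.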

Assay [9] relates to MCF7. The experiment in a line: Inhibition of PI3K in human MCF7 cells assessed as Akt phosphorylation by Western blot analysis. The assay is classed as cell-based. To be noted: dose microM 0.1-10. The gist of the method:
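MCF-7 cells treated at 0.1, 1 and 10 μM, then washed in cold PBS and lysed in RIPA buffer with protease and phosphatase inhibitors. Equal protein run on 10% SDS-PAGE and transferred to PVDF. Blots probed for total Akt and phospho-Akt (Ser473), with GAPDH as loading control.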

Assay [10] deals with MCF7. The experiment in a line: Induction of apoptosis in human MCF7 cells assessed as viable cells at 0.4 uM incubated for 48 hrs by annexin V-FITC and propidium iodide staining based flow cytometry analysis (reference value: 87.7 %). The assay is classed as functional. To be noted: read-out: Activity.
Assay [11] deals with MCF7. The experiment in a line: Induction of apoptosis in human MCF7 cells assessed as necrotic cells at 0.2 uM incubated for 48 hrs by annexin V-FITC and propidium iodide staining based flow cytometry analysis (reference value: 0.3 %). The assay is classed as functional.
In the next assay the test system is HUVEC. The experiment in a line: Cytotoxicity against HUVEC cells assessed as reduction in cell viability incubated for 72 hrs by SRB assay. The assay is classed as cell-based. To be noted: Homo sapiens. The gist of the method:
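Normal cells exposed to a range of compound concentrations for 72 h at 37 °C in 5% CO₂. Cells TCA-fixed and viability read by SRB protein staining, normalized to day-0 and negative-control OD. IC50 from non-linear regression; values are means of triplicate measurements.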

Assay [12] concerns MCF7. The experiment in a line: Induction of apoptosis in human MCF7 cells assessed as early apoptotic cells at 0.8 uM incubated for 48 hrs by annexin V-FITC and propidium iodide staining based flow cytometry analysis (reference value: 2.7 %). It is filed as functional.
A further assay has as its system A549. The experiment in a line: Antiproliferative activity against human A549 cells assessed as reduction in cell viability incubated for 72 hrs by SRB assay. It is filed as functional, cell-based. To be noted: A549, 72 h. The gist of the method: (§1)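 Cell lines grown at 37 °C in 5% CO₂: A549 in RPMI1640, MCF-7 in DMEM, each with 10% FBS plus penicillin/streptomycin/amphotericin B. Cells exposed to a range of compound concentrations for 72 h, then TCA-fixed and SRB-stained. Growth inhibition = 100 − 100×(OD sample − OD day 0)/(OD negative control − OD day 0). IC50 from non-linear regression of percent growth against concentration.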

Assay [13] has as its system MCF7. The experiment in a line: Induction of apoptosis in human MCF7 cells assessed as late apoptotic cells at 0.4 uM incubated for 48 hrs by annexin V-FITC and propidium iodide staining based flow cytometry analysis (reference value: 9.2 %). The assay is classed as functional.
Assay [14] deals with MCF7. Description: Induction of apoptosis in human MCF7 cells assessed as viable cells at 0.2 uM incubated for 48 hrs by annexin V-FITC and propidium iodide staining based flow cytometry analysis (reference value: 87.7 %). It is filed as functional. To be noted: read-out: Activity.
The subject of assay [15] is MCF7. Description: Induction of apoptosis in human MCF7 cells assessed as early apoptotic cells at 0.2 uM incubated for 48 hrs by annexin V-FITC and propidium iodide staining based flow cytometry analysis (reference value: 2.7 %). It is filed as functional.
Assay [16] relates to MCF7. Description: Induction of apoptosis in human MCF7 cells assessed as late apoptotic cells at 0.8 uM incubated for 48 hrs by annexin V-FITC and propidium iodide staining based flow cytometry analysis (reference value: 9.2 %). The assay is classed as functional.
Assay [17] concerns the target Epidermal growth factor receptor (Homo sapiens, UniProt P00533). Description: Inhibition of EGFR (unknown origin) using FAM-labeled peptide as substrate incubated for 10 mins followed by substrate addition and measured after 1 hr by mobility shift assay. The gist of the method: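 Mobility shift assay in 50 mM HEPES pH 7.5, 10 mM MgCl₂, 2 mM DTT, 0.0015% Brij35. Compound in 10-point DMSO dilution, run in duplicate. Enzyme preincubated with compound 10 min at room temperature. FAM-labeled peptide and ATP then added and reaction run at 28 °C for 1 h. Stopped with EDTA buffer; conversion turned into percent inhibition and fitted to a Hill equation for IC50.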

For a further assay, the system named is HCT-116. Description: Antiproliferative activity against human HCT-116 cells assessed as reduction in cell viability incubated for 72 hrs by SRB assay. It is filed as functional, cell-based. To be noted: HCT-116, 72 h.
The test system of assay [18] is MCF7. Description: Antiproliferative activity against human MCF7 cells assessed as reduction in cell viability incubated for 72 hrs by SRB assay. The assay is classed as functional, cell-based. To be noted: MCF7, 72 h. An outline of the steps: as §1

Epidermal growth factor receptor, sequence (P00533 whole entry): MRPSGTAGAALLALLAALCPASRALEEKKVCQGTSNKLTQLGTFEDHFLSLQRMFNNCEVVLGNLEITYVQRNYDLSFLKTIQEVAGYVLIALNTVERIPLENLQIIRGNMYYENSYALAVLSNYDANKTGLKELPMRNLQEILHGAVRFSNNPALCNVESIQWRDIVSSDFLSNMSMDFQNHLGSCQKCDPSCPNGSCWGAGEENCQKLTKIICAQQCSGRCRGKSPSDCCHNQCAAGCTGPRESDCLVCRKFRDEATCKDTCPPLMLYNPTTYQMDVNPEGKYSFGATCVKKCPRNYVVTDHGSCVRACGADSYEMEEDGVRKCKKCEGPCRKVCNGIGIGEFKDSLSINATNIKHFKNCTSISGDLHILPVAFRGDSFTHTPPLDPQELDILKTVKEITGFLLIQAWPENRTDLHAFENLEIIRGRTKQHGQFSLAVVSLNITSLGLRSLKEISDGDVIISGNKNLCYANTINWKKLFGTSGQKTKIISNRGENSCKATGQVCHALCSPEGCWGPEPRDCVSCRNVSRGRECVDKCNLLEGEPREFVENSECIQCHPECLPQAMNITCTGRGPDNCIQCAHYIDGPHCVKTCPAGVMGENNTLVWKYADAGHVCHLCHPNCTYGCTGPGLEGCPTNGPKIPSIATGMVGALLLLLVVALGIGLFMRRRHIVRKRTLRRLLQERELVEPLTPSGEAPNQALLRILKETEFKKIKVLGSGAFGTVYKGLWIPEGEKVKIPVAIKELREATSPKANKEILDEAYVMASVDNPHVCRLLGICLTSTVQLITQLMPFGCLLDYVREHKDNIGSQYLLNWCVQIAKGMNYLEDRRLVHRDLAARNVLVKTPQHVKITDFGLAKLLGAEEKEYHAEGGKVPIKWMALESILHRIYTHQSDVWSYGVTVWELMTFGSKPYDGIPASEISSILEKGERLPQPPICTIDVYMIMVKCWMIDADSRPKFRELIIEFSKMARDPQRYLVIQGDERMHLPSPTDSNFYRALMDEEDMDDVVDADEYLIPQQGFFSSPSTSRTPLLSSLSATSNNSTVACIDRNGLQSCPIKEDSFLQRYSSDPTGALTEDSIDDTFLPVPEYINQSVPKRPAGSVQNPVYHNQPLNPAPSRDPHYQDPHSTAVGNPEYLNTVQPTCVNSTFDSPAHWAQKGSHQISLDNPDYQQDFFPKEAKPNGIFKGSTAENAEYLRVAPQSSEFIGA

As usually defined, the IC50 is the concentration at which inhibition is half-maximal. As to `COc1ncc(-c2ccc3ncnc(Nc4cnn(CCO)c4)c3c2)cc1NS(=O)(=O)c1ccc(F)cc1F`, in the assay with MCF7 [1], the inhibition result was “Active”. Besides, the IC50 in assay [2] is 0.2 nM; in [7], 0.58 nM; with HUVEC it was 19.6 µM; with A549, 3.1 µM; in assay [17], greater than 10 µM; with HCT-116, 330 nM. Also, in the assay on MCF7 [18], the half-maximal inhibitory concentration (IC50) came to 220 nM. The Activity in the assay on MCF7 [3] was found to be 3.8%; in the assay with MCF7 [6], 20.6%; in the assay with MCF7 [11], 2.2%; in the assay with MCF7 [12], 4.8%; in the assay on MCF7 [13], 23.6%; in the assay with MCF7 [15], 2.8%. Further, in the assay on MCF7 [16], the Activity is given as 22.7%. Also, the inhibition result in the assay with MCF7 [4] and with MCF7 [9] was “Dose-dependent effect” in each case. In addition, the viability at 0.8 µM with MCF7 [5] was 70.3%. Moreover, the result in the assay with MCF7 [8] was Active. The viability at 0.4 µM with MCF7 [10] turned out to be 70%. In the assay with MCF7 [14], the viability at 0.2 µM came out at 74.7%.
